Assay results reported in ChEMBL document CHEMBL2163251, “Synthesis and pharmacological evaluation of indolinone derivatives as novel ghrelin receptor antagonists” (Bioorg Med Chem, 2012).
The source made the active and inactive calls. The rule behind the calls is not given here.

Experiments:
[1] = molecular target: T1, Growth hormone secretagogue receptor type 1 (Homo sapiens, UniProt Q92847); assay: Antagonist activity at human GHSR1 expressed in CHO-CREluc cells after 4 hrs by Luciferase reporter assay; type: functional, cell-based
How it was run: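 hGHSR1a stably cloned into CHO line carrying CRE-luciferase reporter (six CRE upstream of firefly luciferase). Cells plated in MEM with 10% dialysed FBS. Stimulation medium held 0.1 µM forskolin and 3 nM human ghrelin. Luciferase read by photon counting.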

[2] = molecular target: T1, Growth hormone secretagogue receptor type 1; assay: Displacement of [125I]-ghrelin from human GHSR1 expressed in CHO-CREluc cells after 1 hr by scintillation counting; type: cell-based
How it was run: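 Crude membranes from CHO-CREluc-hGHSR1a cells were homogenized in TM buffer (10 mM Tris-HCl pH 7.4, 10 mM MgCl2) and spun at 40,000g. Incubated 1 h in TM buffer with 0.25% BSA and 10% dialysed FBS, 0.25 nM [125I] human ghrelin and increasing compound concentrations. Harvested on PEI-pretreated GF/B filters and washed with cold buffer. Bound radioactivity counted by scintillation.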

[3] = system: Mus musculus; assay: Effect of glucose tolerance in fasted C57/BL6N mouse assessed as inhibition of glucose excursion at 30 mg/kg, po measured after 20 to 120 mins by IPGTT
[4] = system: Rattus norvegicus; assay: Inhibition of ghrelin induced food intake in CD rat at 10 mg/kg, ip administered 30 mins prior to icv ghrelin challenge measured after 4 hrs; type: functional; conditions: route intraperitoneal
How it was run: (§1)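 Adult male CD rats (200–300 g) fitted with lateral-ventricle cannulae. Dosed 10 mg/kg ip 30 min before icv rat ghrelin (10 µg/rat in 15 µl) or saline. Cumulative food intake measured hourly for 4 h, n=6–7 per group.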

[5] = system: Rattus norvegicus; assay: Inhibition of ghrelin-induced gastric emptying in CD rat at 3 mg/kg, ip; type: functional; conditions: Stomach, route intraperitoneal
How it was run: (§2)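 24 h fasted male CD rats dosed ip (vehicle 2 ml/kg), then given rat ghrelin 20 µg/kg iv. BaSO4 meal (75% w/v in 0.5% CMC, 1 ml/100 g) given by gavage. Stomach content weighed at 0 or 60 min and compared with drug-free controls killed at t=0.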

[6] = system: Rattus norvegicus; assay: Inhibition of ghrelin-induced gastric emptying in CD rat at 10 mg/kg, ip; type: functional; conditions: Stomach, route intraperitoneal; how it was run: as §2
[7] = Permeability across human Caco2/TC7 cells assessed as compound recovery; type: ADME, cell-based; conditions: Caco-2, read-out: permeability
[8] = Permeability across human Caco2/TC7 cells compound transport; type: ADME, cell-based; conditions: Caco-2, read-out: permeability
[9] = Drug metabolism in mouse liver microsomes at 5 uM after 24 hrs; type: ADME, Microsome; conditions: read-out: Drug metabolism
How it was run: (§3)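 Compound at 5 µM incubated 24 h with isolated hepatic microsomal fractions from mouse, rat or human.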

[10] = Drug metabolism in rat liver microsomes at 5 uM after 24 hrs; type: ADME, Microsome; conditions: read-out: Drug metabolism; how it was run: as §3
[11] = Drug metabolism in human liver microsomes at 5 uM after 24 hrs; type: ADME, Microsome; conditions: read-out: Drug metabolism; how it was run: as §3
[12] = system: Hepatocyte; assay: Intrinsic clearance in human hepatocytes assessed per million cells at 5 uM; type: ADME, cell-based
[13] = system: P-glycoprotein; assay: P-glycoprotein-mediated efflux ratio of the compound; type: ADME; conditions: not told
[14] = Binding affinity at adenosine receptor at 10 uM
[15] = Binding affinity at adrenergic receptor at 10 uM
[16] = Binding affinity at cannbinoids receptor at 10 uM
[17] = Binding affinity at dopamine receptor at 10 uM
[18] = Binding affinity at histamine receptor at 10 uM
[19] = Binding affinity at muscarinic receptor at 10 uM
[20] = Binding affinity at opioids receptor at 10 uM
[21] = Binding affinity at serotonin receptor at 10 uM
[22] = Binding affinity at vasopressin receptor at 10 uM
[23] = system: Rattus norvegicus; assay: Inhibition of ghrelin-induced gastric emptying in ip dosed CD rat; type: functional, organism-based; conditions: Stomach; how it was run: as §2
[24] = system: Rattus norvegicus; assay: Inhibition of gastric emptying in CD rat at 3 mg/kg, ip; type: functional; conditions: Stomach, route intraperitoneal
How it was run: (§4)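 24 h fasted male CD rats dosed ip (vehicle 2 ml/kg), no ghrelin. BaSO4 meal (75% w/v in 0.5% CMC, 1 ml/100 g) given by gavage. Rats killed at 0 or 60 min and stomach content weighed. Result expressed relative to the mean content of drug-free controls killed at t=0.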

[25] = system: Rattus norvegicus; assay: Inhibition of gastric emptying in CD rat at 10 mg/kg, ip; type: functional; conditions: Stomach, route intraperitoneal; how it was run: as §4
[26] = system: Mus musculus; assay: Inhibition of ghrelin-induced food intake in fasted C57/BL6N mouse at 10 mg/kg, ip up to 6 hrs; type: functional, organism-based; parameters: dose 10 mg/kg
How it was run: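 Male C57BL/6 mice fasted overnight and dosed ip 10 mg/kg (vehicle 10 ml/kg) 1 h before refeeding. Cumulative food intake recorded after food return.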

[27] = system: Rattus norvegicus; assay: Inhibition of ghrelin induced food intake in CD rat at 10 mg/kg, ip administered 30 mins prior to icv ghrelin challenge measured after 1 hr; type: functional; conditions: route intraperitoneal; how it was run: as §1
[28] = system: Rattus norvegicus; assay: Inhibition of ghrelin induced food intake in CD rat at 10 mg/kg, ip administered 30 mins prior to icv ghrelin challenge measured after 2 hrs; type: functional; conditions: route intraperitoneal; how it was run: as §1
[29] = system: Rattus norvegicus; assay: Inhibition of ghrelin induced food intake in CD rat at 10 mg/kg, ip administered 30 mins prior to icv ghrelin challenge measured after 3 hrs; type: functional; conditions: route intraperitoneal; how it was run: as §1
[30] = system: Mus musculus; assay: Effect of glucose tolerance in fasted C57/BL6N mouse assessed as inhibition of glucose excursion at 30 mg/kg, po administered 30 mins before glucose challenge measured after 20 to 120 mins by IPGTT; type: functional
How it was run: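 Male C57/Bl6N mice fasted 16–18 h, then given 30 mg/kg or vehicle by oral gavage. Fasting glucose read from tail blood 30 min after dosing. Glucose 2 g/kg ip given 30 min later, with glucose measured at 20–120 min. […] calculated by trapezoidal method and expressed as % of vehicle AUC.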

[31] = Binding affinity at receptor at 10 uM

T1 sequence (Q92847 whole entry): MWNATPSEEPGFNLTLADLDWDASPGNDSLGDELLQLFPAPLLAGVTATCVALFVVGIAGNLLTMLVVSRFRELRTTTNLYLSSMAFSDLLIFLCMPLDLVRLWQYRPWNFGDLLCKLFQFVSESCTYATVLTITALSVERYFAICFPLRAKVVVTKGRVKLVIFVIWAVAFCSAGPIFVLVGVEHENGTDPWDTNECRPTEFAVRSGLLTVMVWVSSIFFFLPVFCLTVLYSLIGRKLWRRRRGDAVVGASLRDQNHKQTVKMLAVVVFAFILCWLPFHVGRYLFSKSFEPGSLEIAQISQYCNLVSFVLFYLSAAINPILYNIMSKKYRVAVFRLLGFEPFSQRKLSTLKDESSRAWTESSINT

## CN1CCN(CC(=O)NC2(c3ccc(Cl)c(Cl)c3)C(=O)Nc3cc(Cl)cc(Cl)c32)CC1 (single isomer, unassigned; (+))
[1]
  IC50: 24 nM

## C=CCN1CCN(CC(=O)NC2(c3ccc(Cl)c(Cl)c3)C(=O)Nc3cc(Cl)cc(Cl)c32)CC1 (single isomer, unassigned; (+))
[1]
  IC50: 38 nM
[2]
  Ki: 121 nM

## Cc1ccc2c(c1Cl)C(NC(=O)CN1CCN(C)CC1)(c1ccc(Cl)cc1)C(=O)N2 (racemic)
[1]
  IC50: 1160 nM

## CCN1CCN(CC(=O)NC2(c3ccc(Cl)c(Cl)c3)C(=O)Nc3cc(Cl)cc(Cl)c32)CC1=O (single isomer, unassigned; (+))
[1]
  IC50: 2780 nM

## CC1CCN(CC(=O)NC2(c3ccc(Cl)cc3)C(=O)Nc3cc(Cl)c(Cl)cc32)CC1 (racemic)
[1]
  IC50: 2540 nM

## Cc1cc2c(cc1Cl)NC(=O)C2(NC(=O)CN1CCN(C)CC1)c1cccc(Cl)c1 (racemic)
[1]
  IC50: 1180 nM

## CN(C)C1CCN(CC(=O)NC2(c3ccc(Cl)c(Cl)c3)C(=O)Nc3cc(Cl)cc(Cl)c32)CC1 (single isomer, unassigned; (+))
[1]
  IC50: 239 nM

## Cc1cc2c(cc1Cl)NC(=O)C2(NC(=O)CN1CCN(C)CC1)c1ccc(Cl)cc1Cl (racemic)
[1]
  IC50: > 10000 nM

## CCC1=C(C)CN(C(=O)NCCc2ccc(S(=O)(=O)NC(=O)N[C@H]3CC[C@H](C)CC3)cc2)C1=O
[3]
  inhibition: Active

## Cc1cc2c(cc1Cl)NC(=O)C2(NC(=O)CN1CCN(C)CC1)c1ccc(Cl)c(Cl)c1 (racemic)
[1]
  IC50: 220 nM
[2]
  Ki: > 1000 nM

## COc1ccc(C2(NC(=O)CN3CCN(C)CC3)C(=O)Nc3cc(Cl)c(C)cc32)cc1 (single isomer, unassigned; (+))
[1]
  IC50: 525 nM

## Cc1cc2c(cc1Cl)C(NC(=O)CN1CCN(C)CC1)(c1ccc(Cl)cc1)C(=O)N2 (single isomer, unassigned; (+))
[1]
  IC50: 251 nM

## CN1CCN(CC(=O)NC2(c3ccc(Cl)c(Cl)c3)C(=O)Nc3cc(Cl)ccc32)CC1 (single isomer, unassigned; (+))
[1]
  IC50: 111 nM

## COc1ccc(C2(NC(=O)CN3CCN(C)CC3)C(=O)Nc3cc(Cl)c(Cl)cc32)cc1 (single isomer, unassigned; (+))
[1]
  IC50: 700 nM

## Cc1cc2c(cc1Cl)NC(=O)C2(NC(=O)CN1CCN(c2ccncc2)CC1)c1ccc(Cl)cc1 (racemic)
[1]
  IC50: > 10000 nM

## CN1CCCN(CC(=O)NC2(c3ccc(Cl)c(Cl)c3)C(=O)Nc3cc(Cl)cc(Cl)c32)CC1 (single isomer, unassigned; (+))
[1]
  IC50: 64 nM

## CN1CCN(CC(=O)NC2(c3ccc(C(C)(C)C)cc3)C(=O)Nc3cc(Cl)c(Cl)cc32)CC1 (single isomer, unassigned; (+))
[1]
  IC50: 1470 nM

## CN1CCN(CC(=O)N[C@]2(c3ccc(Cl)cc3)C(=O)Nc3cc(Cl)c(Cl)cc32)CC1
[1]
  IC50: 47 nM
[2]
  Ki: 249 nM

## CN(C)[C@@H]1CCN(CC(=O)NC2(c3ccc(Cl)c(Cl)c3)C(=O)Nc3cc(Cl)cc(Cl)c32)C1 (stereo partly drawn)
[1]
  IC50: 25 nM

## Cc1cc2c(cc1Cl)NC(=O)C2(NC(=O)CN1CCN(Cc2ccccc2)CC1)c1ccc(Cl)cc1 (racemic)
[1]
  IC50: > 10000 nM

## CCN1CCCC(CC(=O)NC2(c3ccc(Cl)c(Cl)c3)C(=O)Nc3cc(Cl)cc(Cl)c32)C1 (single isomer, unassigned; (+))
[1]
  IC50: 47 nM

## Cc1cc2c(cc1Cl)NC(=O)C2(NC(=O)CN1CCN(C)CC1)c1ccc(Cl)cc1 (racemic)
[1]
  IC50: 213 nM
[2]
  Ki: 392 nM

## CCN1CCN(CC(=O)NC2(c3ccc(Cl)c(Cl)c3)C(=O)Nc3cc(Cl)cc(Cl)c32)CC1 (single isomer, unassigned; (+))
[4]
  inhibition in vivo at 10 mg/kg: 53%
[5]
  inhibition in vivo at 3 mg/kg: 55%
[6]
  inhibition in vivo at 10 mg/kg: 62%
[1]
  IC50: 7 nM
[2]
  Ki: 8 nM
[7]
  recovery: 51.8%
[8]
  Papp: 0.385 ×10⁻⁶ cm/s
[9]
  metabolised at 24 h, 5 µM: 44%
[10]
  metabolised at 24 h, 5 µM: 45%
[11]
  metabolised at 24 h, 5 µM: 41%
[12]
  CLint: 0.097 mL/h/10⁶ cells
[13]
  efflux ratio: 6.6
[14]
  Activity: inactive
[15]
  Activity: inactive
[16]
  Activity: inactive
[17]
  Activity: inactive
[18]
  Activity: inactive
[19]
  Activity: inactive
[20]
  Activity: inactive
[21]
  Activity: inactive
[22]
  Activity: inactive
[23]
  inhibition: Dose-dependent effect
[24]
  inhibition in vivo at 3 mg/kg: 68%
[25]
  inhibition in vivo at 10 mg/kg: 55%
[26]
  inhibition: Active
[27]
  inhibition in vivo at 10 mg/kg: 58%
[28]
  inhibition in vivo at 10 mg/kg: 60%
[29]
  inhibition in vivo at 10 mg/kg: 61%
[30]
  inhibition in vivo at 30 mg/kg: 32%
[31]
  Activity: inactive

## CN1CCN(CC(=O)NC2(c3ccc(Cl)cc3)C(=O)Nc3cc(Cl)cc(Cl)c32)CC1 (single isomer, unassigned; (+))
[1]
  IC50: 72 nM
[2]
  Ki: 44 nM

## CCN1CCN(CC(=O)NC2(c3ccc(Cl)cc3)C(=O)Nc3cc(Cl)c(Cl)cc32)CC1 (racemic)
[1]
  IC50: 110 nM
[2]
  Ki: 202 nM

## CCN1CCN(CC(=O)NC2(c3ccc(Cl)cc3)C(=O)Nc3cc(Cl)c(C)cc32)CC1 (racemic)
[1]
  IC50: 129 nM
[2]
  Ki: 286 nM

## CN(C)[C@H]1CCN(CC(=O)NC2(c3ccc(Cl)c(Cl)c3)C(=O)Nc3cc(Cl)cc(Cl)c32)C1 (stereo partly drawn)
[1]
  IC50: 110 nM

## CN1CCN(CC(=O)NC2(c3ccc(Cl)cc3)C(=O)Nc3cc(Cl)c(Cl)cc32)CC1 (single isomer, unassigned; (-))
[1]
  IC50: > 10000 nM

## CN(C)CCN(C)CC(=O)NC1(c2ccc(Cl)cc2)C(=O)Nc2cc(Cl)c(Cl)cc21 (racemic)
[1]
  IC50: > 10000 nM

## CCN1CCC(CC(=O)NC2(c3ccc(Cl)c(Cl)c3)C(=O)Nc3cc(Cl)cc(Cl)c32)CC1 (single isomer, unassigned; (+))
[1]
  IC50: 1 nM
[2]
  Ki: 3 nM
[13]
  efflux ratio: 58

## Cc1cc2c(cc1Cl)NC(=O)C2(NC(=O)CN1CCNCC1)c1ccc(Cl)cc1 (racemic)
[1]
  IC50: > 10000 nM

## Cc1cc2c(cc1Cl)NC(=O)C2(NC(=O)CN1CCN(C)CC1)c1ccccc1Cl (racemic)
[1]
  IC50: > 10000 nM

## CN1CCN(CC(=O)NC2(c3ccc(Cl)cc3)C(=O)Nc3cc(Cl)c(Cl)c(Cl)c32)CC1 (racemic)
[1]
  IC50: 273 nM

## CN1CCN(CC(=O)NC2(c3ccc(Cl)cc3)C(=O)Nc3cc(Cl)ccc32)CC1 (single isomer, unassigned; (+))
[1]
  IC50: 140 nM

## CN1CCN(CC(=O)NC2(c3ccc(Cl)cc3)C(=O)Nc3c(Cl)cc(Cl)cc32)CC1 (single isomer, unassigned; (+))
[1]
  IC50: 1390 nM
